# pIC50: −log10 of the molar value.
# What was measured:
# Staphylococcus aureus = test: Antibacterial activity against Staphylococcus aureus ATCC 29213 after 20 to 22 hrs by broth microdilution method; type: functional
# Method in brief: (§1)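 CLSI broth microdilution MIC. Twofold compound dilutions spanned 128-0.5 µg/mL, with azithromycin as comparator. Streptococci were grown on Columbia agar with 5% sheep blood, and their broth used 5% horse serum instead of lysed blood. H. influenzae was grown on Mueller-Hinton chocolate agar and staphylococci on Mueller-Hinton agar. Direct colony suspension gave 5x10⁴ CFU/well. Plates were read visually after 20-22 h at 37°C in ambient air.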
# Streptococcus pneumoniae = test: Antibacterial activity against Streptococcus pneumoniae ATCC 49619 after 20 to 22 hrs by broth microdilution method; type: functional; method in brief: as §1
# Streptococcus pyogenes = test: Antibacterial activity against Streptococcus pyogenes ATCC 700294 after 20 to 22 hrs by broth microdilution method; type: functional; settings: M1 GAS; method in brief: as §1
# Moraxella catarrhalis = test: Antibacterial activity against Moraxella catarrhalis ATCC 23246 after 20 to 22 hrs by broth microdilution method; type: functional; method in brief: as §1
# Haemophilus influenzae = test: Antibacterial activity against Haemophilus influenzae ATCC 49247 after 20 to 22 hrs by broth microdilution method; type: functional; method in brief: as §1
# Escherichia coli = test: Antibacterial activity against Escherichia coli ATCC 25922 after 20 to 22 hrs by broth microdilution method; type: functional; method in brief: as §1
# HepG2 = test: Cytotoxicity against human HepG2 cells assessed as NADH level after overnight incubation by MTS assay; type: cell-based
# Method in brief: (§2)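 Cells were maintained in RPMI 1640 with 10% FBS at 37°C under 5% CO₂. Compounds were twofold serially diluted across 100-0.2 µM, and 5x10⁴ cells/well were added and incubated overnight at 37°C, 5% CO₂. MTS reagent was then added for 1 h under the same conditions, and absorbance was read at 490 nm.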
# Jurkat = test: Cytotoxicity against human Jurkat T cells assessed as NADH level after overnight incubation by MTS assay; type: cell-based; method in brief: as §2
Structure (SMILES),MIC (Staphylococcus aureus) [µg/mL],MIC (Streptococcus pneumoniae) [µg/mL],MIC (Streptococcus pyogenes) [µg/mL],MIC (Moraxella catarrhalis) [µg/mL],MIC (Haemophilus influenzae) [µg/mL],MIC (Escherichia coli) [µg/mL],pIC50 (HepG2),pIC50 (Jurkat)
O=c1c2ccccc2oc2cccc(O)c12,> 128,> 128,> 128,128,> 128,> 128,< 4.00,< 4.00
CC(=O)Oc1cc(OC(C)=O)c2c(=O)c3cccc(OC(C)=O)c3oc2c1,> 128,> 128,> 128,> 128,> 128,> 128,< 4.00,4.04
CC(=O)Oc1ccc2c(=O)c3c(OC(C)=O)cc(OC(C)=O)cc3oc2c1,64,> 128,> 128,4,128,> 128,< 4.00,< 4.00
CC(=O)Oc1cc(OC(C)=O)c2c(=O)c3c(OC(C)=O)cccc3oc2c1,128,> 128,> 128,128,> 128,> 128,4.03,4.21
O=c1c2ccccc2sc2cc(O)cc(O)c12,16,> 128,> 128,8,16,> 128,< 4.00,< 4.00
CC(=O)Oc1cc(OC(C)=O)c2c(=O)c3ccccc3sc2c1,> 128,> 128,> 128,64,> 128,> 128,< 4.00,< 4.00
O=c1c2cc(O)ccc2oc2cc(O)cc(O)c12,128,> 128,> 128,128,> 128,> 128,< 4.00,< 4.00
O=c1c2cccc(O)c2oc2cc(O)cc(O)c12,> 128,> 128,> 128,16,> 128,> 128,< 4.00,< 4.00
O=c1c2ccccc2oc2cc(O)cc(O)c12,64,> 128,> 128,16,64,> 128,< 4.00,< 4.00
CC(=O)Oc1cccc2oc3ccccc3c(=O)c12,> 128,> 128,> 128,128,> 128,> 128,< 4.00,4.11
O=c1c2ccc(O)cc2oc2cccc(O)c12,32,> 128,> 128,8,> 128,> 128,4.03,4.12
CC(=O)Oc1cc(OC(C)=O)c2c(=O)c3ccccc3oc2c1,128,> 128,> 128,32,128,> 128,< 4.00,< 4.00
O=c1c2ccc(O)cc2oc2cc(O)cc(O)c12,64,> 128,> 128,2,32,> 128,< 4.00,< 4.00
CC(=O)Oc1cc(OC(C)=O)c2c(=O)c3cc(OC(C)=O)ccc3oc2c1,> 128,> 128,> 128,> 128,> 128,> 128,< 4.00,< 4.00
O=c1c2c(O)cccc2oc2cc(O)cc(O)c12,8,128,> 128,8,16,> 128,4.05,4.08
CC(=O)Oc1ccc2c(=O)c3c(OC(C)=O)cccc3oc2c1,64,> 128,> 128,16,128,> 128,4.05,< 4.00
CC[C@H]1OC(=O)[C@H](C)[C@@H](O[C@H]2C[C@@](C)(OC)[C@@H](O)[C@H](C)O2)[C@H](C)[C@@H](O[C@@H]2O[C@H](C)C[C@H](N(C)C)[C@H]2O)[C@](C)(O)C[C@@H](C)CN(C)[C@H](C)[C@@H](O)[C@]1(C)O [AZITHROMYCIN],1,< 0.125,< 0.125,< 0.125,1,2,,

# From ChEMBL document CHEMBL2016547, “An efficient and convenient microwave-assisted chemical synthesis of (thio)xanthones with additional in vitro and in silico characterization” (Bioorg Med Chem, 2012)
